Consider one compound from ChEMBL document CHEMBL2380219, “Physalin A induces apoptotic cell death and protective autophagy in HT1080 human fibrosarcoma cells” (J Nat Prod, 2013).

The source made the active and inactive calls. The rule behind the calls is not given here.

For assay [1], the system named is HT-1080. Briefly: Induction of autophagy in human HT1080 cells assessed as upregulation of beclin 1 at 10 uM pretreated with rapamycin for 1 hr prior to compound addition measured after 24 hrs by Western blotting analysis. The class given is functional, cell-based. The procedure, abridged: (§1)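 HT1080 cells pretreated 1 h with 1 mM 3MA or 1 nM rapamycin, then 10 μM added for 24 h. Adherent and floating cells lysed in Hepes pH 7.4/Triton buffer. Equal protein on 12% SDS-PAGE and nitrocellulose, probed for beclin 1 and LC3, ECL detection. Normalized to β-actin, n = 3.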
A general note: In western blotting, separated proteins are transferred to a membrane and probed.

For the next assay, the system named is HeLa. Kind of assay: Cytotoxicity against human HeLa cells assessed as growth inhibition after 24 hrs by MTT assay. The class given is functional, cell-based. In short, it runs like this:
(§2)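 Seeded 0.8 × 10^4 cells/well, cultured 24 h, then exposed to 0, 10, 20, 40 or 80 μM for 24 h (DMSO <0.05%) in RPMI 1640 or MEM with 10% FBS. Adherent lines rinsed with PBS, given MTT 2 h at 37 °C. Suspension lines (U937, HL60) given MTT 2 h, then centrifuged. Formazan dissolved in DMSO, A492 read. Inhibition % = (control − sample)/(control − blank) × 100.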
(In general: Tetrazolium dyes change colour on reduction, which living cells bring about.)

In assay [2] the test system is HT-1080. Kind of assay: Induction of apoptosis in human HT1080 cells assessed as accumulation in subG1 phase at 10 uM after 24 hrs by propidium iodide staining-based FACS flow cytometric analysis (reference value: 0.32%). The class given is functional. A general note: Flow cytometry measures light scatter and fluorescence of single cells or particles in a stream.
Assay [3] deals with HT-1080. Kind of assay: Induction of autophagy in human HT1080 cells assessed as upregulation of beclin 1 at 10 uM pretreated with 3MA for 1 hr prior to compound addition measured after 24 hrs by Western blotting analysis. The class given is functional, cell-based. The procedure, abridged: as §1
Assay [4] deals with HT-1080. Briefly: Induction of apoptosis in human HT1080 cells assessed as procaspase-3 cleavage at 10 uM by Western blotting analysis. The class given is functional, cell-based. The settings on record: TDE = time-dependent effect.
Assay [5] deals with HT-1080. Kind of assay: Cytotoxicity against human HT1080 cells assessed as growth inhibition after 24 hrs by MTT assay. The class given is functional, cell-based. The conditions noted are these: HT-1080, 24 h.
Assay [6] deals with HT-1080. Briefly: Induction of autophagy in human HT1080 cells assessed as increase in autophagolysosomes at 10 uM after 24 hrs by MDC staining-based fluorescence microscopic analysis (reference value: 2.65 +/- 0.12%). The class given is functional. In short, it runs like this: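 HT1080 cells at 2 × 10^4 per well, cultured 24 h, then given 10 μM for 24 h. Stained with 0.05 mM MDC at 37 °C for 1 h. Autophagolysosomes viewed by fluorescence microscopy at 200×.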

The next assay deals with HepG2. Briefly: Cytotoxicity against human HepG2 cells assessed as growth inhibition after 24 hrs by MTT assay. The class given is functional, cell-based. The procedure, abridged:
as §2

For assay [7], the system named is HT-1080. Briefly: Induction of apoptosis in human HT1080 cells expressing beclin 1 siRNA assessed as suppression of LC31to LC32 conversion at 10 uM after 24 hrs by Western blotting analysis relative to control. The class given is functional, cell-based. In short, it runs like this: (§3)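 Beclin 1 or nonspecific siRNA transfected into HT1080 cells (5 × 10^5 seeded a day earlier; transfection mixture for 7 h at 37 °C, then normal medium, 24 h before harvest). Cells then got 10 μM for 24 h. Adherent plus floating cells lysed in Hepes pH 7.4/Triton buffer at 4 °C for 60 min. Equal protein on 12% SDS-PAGE, nitrocellulose, ECL. Bands normalized to β-actin, n = 3.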

For assay [8], the system named is HT-1080. Briefly: Induction of apoptosis in human HT1080 cells assessed as change in BCL2 expression at 10 uM after 6 to 24 hrs by Western blotting analysis. The class given is functional, cell-based. The procedure, abridged: (§4)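 HT1080 cells treated with 10 μM for 6, 12, 18 and 24 h. Adherent and floating cells lysed 60 min at 4 °C in Hepes pH 7.4/1% Triton X-100 buffer with phosphatase and protease inhibitors. Equal protein run on 12% SDS-PAGE, transferred to nitrocellulose, probed with specific antibodies, HRP/ECL detection. Band density normalized to β-actin; n = 3.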

Assay [9] deals with HT-1080. Briefly: Induction of apoptosis in human HT1080 cells expressing beclin 1 siRNA assessed as increase in FADD protein expression at 10 uM after 24 hrs by Western blotting analysis relative to control. The class given is functional, cell-based. The procedure, abridged: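 5 × 10^5 HT1080 cells transfected with beclin 1 or nonspecific siRNA using TranSmarter for 7 h at 37 °C, then kept 24 h in normal medium. Treated with 10 μM for 24 h and lysed. Proteins assessed by Western blot with β-actin normalization and compared with nonspecific-siRNA groups.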

For assay [10], the system named is HT-1080. Kind of assay: Induction of apoptosis in human HT1080 cells assessed as change in cytosolic BID expression at 10 uM after 6 to 24 hrs by Western blotting analysis. The class given is functional, cell-based. The procedure, abridged:
as §4

Assay [11] deals with HT-1080. Kind of assay: Induction of apoptosis in human HT1080 cells expressing beclin 1 siRNA assessed as increase in procaspase-8 cleavage at 10 uM after 24 hrs by Western blotting analysis relative to control. The class given is functional, cell-based. In short, it runs like this:
as §3

The test system of assay [12] is HT-1080. Kind of assay: Cytotoxicity against human HT1080 cells assessed as growth inhibition at 10 uM pretreated with 3MA for 1 hr prior to compound addition measured after 24 hrs by MTT assay. The class given is functional, cell-based. In short, it runs like this: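 HT1080 seeded 0.8 × 10^4 cells/well. MTT 2 h at 37 °C, formazan in DMSO, A492 read. Inhibition % calculated against untreated and blank wells.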

Assay [13] concerns HT-1080. Kind of assay: Induction of apoptosis in human HT1080 cells assessed as downregulation of ICAD at 10 uM pretreated with rapamycin for 1 hr prior to compound addition measured after 24 hrs by Western blotting analysis. The class given is functional, cell-based. In short, it runs like this:
(§5)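 HT1080 cells pretreated 1 h with 1 mM 3MA or 1 nM rapamycin, then co-incubated with 10 μM for 24 h. Adherent and floating cells lysed in Hepes pH 7.4/Triton buffer. 12% SDS-PAGE, nitrocellulose, antibodies against Fas, FADD, caspase-8, caspase-3, PARP and ICAD, ECL detection. Densities normalized to β-actin; n = 3.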

For assay [14], the system named is HT-1080. Kind of assay: Cytotoxicity against human HT1080 cells assessed as growth inhibition after 12 to 72 hrs by MTT assay. The class given is functional, cell-based.
Assay [15] concerns HT-1080. Kind of assay: Induction of autophagy in human HT1080 cells assessed as conversion from LC31to LC32 at 10 uM pretreated with rapamycin for 1 hr prior to compound addition measured after 24 hrs by Western blotting analysis. The class given is functional, cell-based. In short, it runs like this:
as §1

Assay [16] deals with HT-1080. Briefly: Induction of apoptosis in human HT1080 cells expressing beclin 1 siRNA assessed as increase in procaspase-3 cleavage at 10 uM after 24 hrs by Western blotting analysis relative to control. The class given is functional, cell-based. The procedure, abridged: as §3
Assay [17] has as its system HT-1080. Briefly: Induction of apoptosis in human HT1080 cells assessed as PARP cleavage at 10 uM after 6 to 24 hrs by Western blotting analysis. The class given is functional, cell-based. In short, it runs like this: as §4
Assay [18] deals with HT-1080. Briefly: Cytotoxicity against human HT1080 cells assessed as growth inhibition at 1 to 100 uM by MTT assay. The class given is functional, cell-based. The settings on record: TDE = time-dependent effect.
Assay [19] concerns HT-1080. Kind of assay: Induction of apoptosis in human HT1080 cells assessed as increase in PARP cleavage at 10 uM pretreated with 3MA for 1 hr prior to compound addition measured after 24 hrs by Western blotting analysis. The class given is functional, cell-based. The procedure, abridged: as §5
The test system of assay [20] is HT-1080. Kind of assay: Induction of apoptosis in human HT1080 cells assessed as increase in procaspase-8 cleavage at 10 uM pretreated with 3MA for 1 hr prior to compound addition measured after 24 hrs by Western blotting analysis. The class given is functional, cell-based. The procedure, abridged: as §5
The next assay relates to HL-60. Kind of assay: Cytotoxicity against human HL60 cells assessed as growth inhibition after 24 hrs by MTT assay. The class given is functional, cell-based. In short, it runs like this: as §2
The test system of assay [21] is HT-1080. Kind of assay: Induction of apoptosis in human HT1080 cells assessed as increase in apoptotic ratio at 10 uM pretreated with 3MA for 1 hr prior to compound addition measured after 24 hrs by propidium iodide staining-based FACS flow cytometric analysis. The class given is functional, cell-based.

By IC50 is commonly meant the concentration needed to halve the response being measured. For the compound `C=C1C(=O)O[C@@H]2C[C@@]1(C)[C@@H]1C(=O)[C@]3(O)O[C@]14[C@@]2(C)OC(=O)[C@@]4(O)CC[C@H]1[C@H]3[C@H](O)C=C2CC=CC(=O)[C@@]21C` [PHYSALIN A], the outcome in the assay on HT-1080 [1], in the assay on HT-1080 [7], in the assay with HT-1080 [9], in the assay on HT-1080 [11], with HT-1080 [15] and in the assay with HT-1080 [16] was Active. Moreover, the outcome in the assay on HT-1080 [17], with HT-1080 [19], in the assay on HT-1080 [20] and in the assay on HT-1080 [21] was Active. Moreover, the “growth inhibition (GI)” value was “Dose-dependent effect” in the assay with HeLa; “Dose-dependent effect” in the assay with HepG2; “Dose-dependent effect” in the assay with HT-1080 [14]; “tde” in the assay on HT-1080 [18]; “Dose-dependent effect” in the assay on HL-60. Moreover, the values for the Activity in the assay with HT-1080 [2], in the assay on HT-1080 [4] and with HT-1080 [6] were 27.79%, “tde” and 26.7%, respectively. The result in the assay with HT-1080 [3], with HT-1080 [8], in the assay with HT-1080 [10] and in the assay with HT-1080 [13] was inactive. The concentration for half-maximal inhibition (IC50) in the assay with HT-1080 [5] came to 10.7 µM. Also, the “growth inhibition (GI)” value in the assay on HT-1080 [12] is “Active”.
